Consider three compounds from ChEMBL document CHEMBL1687805, “Colistin resistance in Acinetobacter baumannii is mediated by complete loss of lipopolysaccharide production” (2010).

≈ marks a conversion by molar mass, not a printed value.

Assay type in all cases: functional
For experiment [1], the system named is Acinetobacter baumannii. Kind of experiment: Antibacterial activity against colistin-resistant Acinetobacter baumannii ATCC 19606R harboring pAL840 plasmid encoding intact lpxA gene by broth microdilution method. The essentials:
(§1)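 Broth microdilution MIC in cation-adjusted Mueller-Hinton broth following the CLSI protocol, read in μg/ml. Strains were kept on Mueller-Hinton agar and cultured at 37°C. 19606R was selected directly on 10 μg/ml colistin and maintained with it. The pWH1266 or pAL840 transformants of 19606R were introduced by electroporation and selected on 100 μg/ml ampicillin.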

The subject of experiment [2] is Acinetobacter baumannii. Kind of experiment: Antibacterial activity against colistin-resistant Acinetobacter baumannii ATCC 19606R harboring empty plasmid pWH1266 by broth microdilution method. The gist of the method: as §1
The test system of experiment [3] is Acinetobacter baumannii. Kind of experiment: Antibacterial activity against Acinetobacter baumannii ATCC 19606 by broth microdilution method. The gist of the method: as §1
Experiment [4] concerns Acinetobacter baumannii. Kind of experiment: Antibacterial activity against colistin-resistant Acinetobacter baumannii ATCC 19606R exhibiting complete loss of lipopolysaccharide production by broth microdilution method. The gist of the method:
as §1

In the case of POLYMYXIN B, the MIC in experiment [1] was 0.5 µg/mL; in experiment [2], over 128 µg/mL; in experiment [3], 0.5 µg/mL; in experiment [4] it was over 128 µg/mL.
Consider `CC[C@H]1OC(=O)[C@H](C)[C@@H](O[C@H]2C[C@@](C)(OC)[C@@H](O)[C@H](C)O2)[C@H](C)[C@@H](O[C@@H]2O[C@H](C)C[C@H](N(C)C)[C@H]2O)[C@](C)(O)C[C@@H](C)CN(C)[C@H](C)[C@@H](O)[C@]1(C)O` [AZITHROMYCIN], for which the MIC in experiment [1] was 64 µg/mL (≈ 85.4 µM); in experiment [2], 2 µg/mL (≈ 2.67 µM); in experiment [3], 64 µg/mL (≈ 85.4 µM); in experiment [4], 2 µg/mL (≈ 2.67 µM).
On to `CO/N=C(\C(=O)N[C@@H]1C(=O)N2C(C(=O)[O-])=C(C[N+]3(C)CCCC3)CS[C@H]12)c1csc(N)n1`, for which the minimal inhibitory concentration (MIC) in experiment [1] turned out to be 16 µg/mL (≈ 33.3 µM); in experiment [2], 0.125 µg/mL (≈ 0.26 µM); in experiment [3], 16 µg/mL (≈ 33.3 µM); in experiment [4], 0.125 µg/mL (≈ 0.26 µM).
